Experimental data published in ChEMBL document CHEMBL1148164, “Cytotoxicity of artemisinin-related endoperoxides to Ehrlich ascites tumor cells” (J Nat Prod, 1993).

How the values were obtained:
[1] = Cytotoxicity against mouse EAC after 3 days by MTT assay; type: functional, cell-based; conditions: Ehrlich, 72 h
Procedure, shortened: (§1)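 Exponentially growing EAT cells (>95% trypan-blue viable; RPMI 1640, 10% heat-inactivated FCS) at 400 cells/well were exposed to compounds for 2 h at 37°, 5% CO2 (final DMSO 0.25%). Cells were washed 3×, then grown 3 days. MTT (5 mg/ml in PBS) was added for 3 h 45 min, formazan was dissolved in DMSO, and A520 was read. Survival is relative to untreated, medium-blank corrected. Three separate experiments.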

[2] = Cytotoxicity against mouse EAC at >50 uM after 3 days by MTT assay; type: functional, Ehrlich
Procedure, shortened: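 EAT cells grown in suspension in RPMI 1640 with 10% heat-inactivated FCS, streptomycin and penicillin, 37°, 5% CO2; exponential cells, viability >95%. 400 cells/well exposed 2 h at 37° (final DMSO 0.25%), washed 3×, regrown 3 days. MTT 3 h 45 min, formazan in DMSO, A520; survival versus untreated controls. Triplicate separate experiments, mean ± SD.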

[3] = Cell cycle arrest in mouse EAC assessed as accumulation at S phase by FACS analysis; type: functional, cell-based; parameters: concentration or dose not given beside the values; conditions: Ehrlich
[4] = Cytotoxicity against mouse EAC at >500 uM after 3 days by MTT assay; type: functional, Ehrlich; procedure, shortened: as §1
[5] = Cytotoxicity against mouse EAC at >125 uM after 3 days by MTT assay; type: functional, Ehrlich; procedure, shortened: as §1
[6] = Cytotoxicity against mouse EAC at >175 uM after 3 days by MTT assay; type: functional, Ehrlich; procedure, shortened: as §1

Structure (SMILES)	IC50 [1]	IC80 [1]	Activity [2]	Activity [3]	Activity [4]	Activity [5]	Activity [6]
C[C@H]1[C@@H](O)O[C@@H]2O[C@@]3(C)CC[C@H]4[C@H](C)CC[C@@H]1[C@@]24OO3 [ARTENIMOL]	83.4 µM	233 µM					
CC1=CO[C@@H]2O[C@]3(C)CC[C@H]4[C@H](C)CC[C@@H]1[C@@]24OO3 [ANHYDRODIHYDROARTEMISININ]	29.2 µM	207 µM					
C[C@@H]1CC[C@@H]2[C@]34OO[C@](C)(CC[C@@H]13)O[C@H]4OC(=O)[C@]2(C)O	48.7 µM	125 µM					
C=C1[C@@H](OO)O[C@@H]2O[C@]3(C)CC[C@H]4[C@H](C)CC[C@@H]1[C@@]24OO3 [HYDROPEROXYARTEMISITENE]	37.8 µM	59.2 µM					
C=C1C(=O)O[C@@]23[C@H]1CC[C@@H](C)[C@@H]2CC[C@@]1(C)O[C@@H]31 [ARTEANNUIN B]	47 µM	> 50 µM	44.8%				
C=C1C(=O)O[C@@H]2/C=C(\C)CC/C=C(/C)C[C@@H](OC(=O)/C(=C/CO)CO)[C@@H]12 [EUPATORIOPICRIN]	5.7 µM	13.4 µM					
CC(=O)[C@@H]1CC[C@@H](C)[C@@H]2CC[C@@]3(C)OO[C@@]12[C@H](OC=O)O3	91 µM	156 µM					
C[C@@H]1[C@H](OCc2ccc(C(=O)O)cc2)O[C@@H]2O[C@@]3(C)CC[C@@H]4[C@@H](C)CC[C@@H]1[C@]24OO3 [ARTELINIC ACID]	16.1 µM	103 µM		63%			
COc1cccc2c1C(=O)c1c(O)c3c(c(O)c1C2=O)C[C@@](O)(C(=O)CO)C[C@@H]3O[C@H]1C[C@H](N)[C@H](O)[C@H](C)O1 [DOXORUBICIN]	0.35 µM	1 µM					
CC(C)C12C=CC(C)(CC1)OO2 (stereo not drawn) [ASCARIDOLE]	> 500 µM	> 500 µM			74.8%		
C=C1[C@@H](OOCC)O[C@@H]2O[C@]3(C)CC[C@H]4[C@H](C)CC[C@@H]1[C@@]24OO3 [ETHYLPEROXYARTEMISITENE]	11.5 µM	38.3 µM					
C=C1C(=O)O[C@@H]2O[C@@]3(C)CC[C@H]4[C@H](C)CC[C@@H]1[C@@]24OO3 [ARTEMISITENE]	6.8 µM	16 µM					
C[C@H]1[C@@H](OCc2ccc(C(=O)O)cc2)O[C@@H]2O[C@]3(C)CC[C@H]4[C@H](C)CC[C@@H]1[C@@]24OO3 [SODIUMARTELINATE]	12.2 µM	47.9 µM		63%			
C[C@@H]1CC[C@H]2[C@@H](C)C(=O)O[C@@H]3O[C@@]4(C)CC[C@@H]1[C@]32OO4 [ARTEMISININ]	29.8 µM	346 µM		63%			
C[C@H]1[C@H](O[C@@H]2O[C@@H]3O[C@@]4(C)CC[C@H]5[C@H](C)CC[C@@H]([C@H]2C)[C@@]35OO4)O[C@@H]2O[C@@]3(C)CC[C@H]4[C@H](C)CC[C@@H]1[C@@]24OO3	1.4 µM	2.4 µM					
C[C@H]1[C@H](OC(=O)CCC(=O)O)O[C@@H]2O[C@@]3(C)CC[C@H]4[C@H](C)CC[C@@H]1[C@@]24OO3 [SODIUM ARESUNATE]	19.9 µM	53.6 µM					
C[C@@H]1CC[C@@H]2[C@]34OO[C@@](C)(CC[C@@H]13)O[C@H]4OC(=O)[C@@]2(C)O	> 125 µM	> 125 µM				98.8%	
CC(=O)[C@@H]1CC[C@@H](C)[C@@H]2CC[C@@]3(C)OO[C@@]12C(=O)O3	> 175 µM	> 175 µM					98.1%
CO[C@H]1O[C@@H]2O[C@@]3(C)CC[C@H]4[C@H](C)CC[C@@H]([C@H]1C)[C@@]24OO3 [ARTEMETHER]	14.3 µM	> 125 µM		63%		26.7%	
CCO[C@H]1O[C@@H]2O[C@@]3(C)CC[C@H]4[C@H](C)CC[C@@H]([C@H]1C)[C@@]24OO3 [ARTEMOTIL]	13.1 µM	212 µM		63%			
C=C(C(=O)O)[C@@H]1CC[C@@H](C)[C@@H]2CCC(C)=C[C@@H]21 [ARTEMISINIC ACID]	> 175 µM	> 175 µM					100%
